Series [1] relates to A20. Kind of series: Inhibition of anti-Ig-induced SRC dependent overall protein tyrosine phosphorylation in mouse A20 cells under suspension conditions at 0.15 to 5 uM incubated for 45 mins before being stimulated with anti-IgG for 20 mins by immunoblotting. The settings on record: dose 0.15-5 µM, time 65.0 min. The format is cell-based. The gist of the method: (§1)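 A20 cells held in suspension in modified HEPES-buffered saline were treated with inhibitor at graded concentrations or DMSO for 45 min, then stimulated with 20 μg/ml anti-IgG for 20 min. Unstimulated controls were kept 45 min plus 20 min without stimulus. Cold lysis buffer was added, and lysates cleared. Pyk2 immunoprecipitates were blotted with 4G10 anti-Tyr(P) and reprobed for Pyk2. Whole lysates were blotted with 4G10 for total phosphotyrosine and for phospho-Erk.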

The subject of series [2] is A20. The series can be described thus: Inhibition of anti-IgG-induced B-cell spreading in mouse A20 cells plated on fibronectin assessed as reduction in number of A20 cells that developed an elongated and spread morphology at 2.5 uM for 1 to 4 hrs by immunofluorescence assay. Format: functional, cell-based. To be noted: time 1-4 hrs. The gist of the method: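 A20 cells pretreated 45 min with DMSO or 2.5 μm inhibitor in RPMI 1640 with 2% FCS, plated at 37 °C on wells coated with 2.63 μg/cm² fibronectin (BSA-blocked), and stimulated with 10 μg/ml soluble anti-IgG for 1, 2 or 4 h. Phase-dark cells with elongated or irregular shape counted as spread. Percentage of adherent cells; >150 cells counted per experiment, three experiments; one-tailed paired t test.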

For series [3], the target named is Protein-tyrosine kinase 2-beta (Mus musculus) (UniProt Q9QVP9). Kind of series: Inhibition of anti-Ig-induced tyrosine phosphorylation of Pyk2 in mouse A20 cells at 0.15 to 5 uM incubated for 45 mins before being stimulated with anti-IgG for 20 mins by immunoblotting. Format: cell-based. To be noted: dose 0.15-5 µM, time 65.0 min. A digest of the protocol: as §1
A general note: A western blot detects proteins with antibodies after separation by electrophoresis.

Series [4] has as its target Tyrosine-protein kinase SYK (Mus musculus) (UniProt P48025). Kind of series: Inhibition of anti-Ig-induced SYK dependent overall protein tyrosine phosphorylation in mouse A20 cells under suspension conditions at 0.15 to 5 uM incubated for 45 mins before being stimulated with anti-IgG for 20 mins by immunoblotting. To be noted: dose 0.15-5 µM, time 65.0 min. Format: cell-based. The gist of the method: as §1

Series [5] relates to A20. Kind of series: Inhibition of anti-Ig-induced tyrosine phosphorylation of FAK in mouse A20 cells plated on collagen/fibronectin ECM conditions at 0.15 to 5 uM incubated for 45 mins before being stimulated with anti-IgG for 20 mins by immunoblotting. The format is cell-based. The settings on record: dose 0.15-5 µM, time 65.0 min.
A short description of series [6]: Toxicity in mouse A20 cells by 7-amino-actinomycin D staining. The format is cell-based.
In series [7] the test system is A20. Kind of series: Inhibition of LFA-1 Ab-induced B-cell spreading in mouse A20 cells plated on anti-LFA-1 Ab coated plates at 2.5 uM for 1 to 3 hrs by immunofluorescence assay. The settings on record: time 1-3 hrs. Format: functional, cell-based. The gist of the method: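 A20 B lymphoma cells pretreated 45 min with DMSO or 2.5 μm inhibitor, then added to wells coated overnight at 4 °C with 2.63 μg/cm² rat anti-mouse LFA-1 mAb and blocked with 2% BSA/PBS. Incubated at 37 °C in RPMI 1640 with 2% FCS for 1 or 3 h. Cells scored as spread when phase dark, elongated or irregular with membrane processes. Percentage of adherent cells spread; mean ± S.E., >150 cells per experiment, three experiments; one-tailed paired t test vs DMSO.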

Series [8] relates to A20. The series can be described thus: Inhibition of anti-Ig-induced tyrosine phosphorylation of ERK in mouse A20 cells under suspension conditions at 0.15 to 5 uM incubated for 45 mins before being stimulated with anti-IgG for 20 mins by immunoblotting. To be noted: dose 0.15-5 µM, time 65.0 min. The format is cell-based. The gist of the method: as §1
The target of series [9] is Protein-tyrosine kinase 2-beta (Mus musculus) (UniProt Q9QVP9). Kind of series: Inhibition of […] tyrosine phosphorylation of Pyk2 in mouse A20 cells induced by clustering LFA-1 with plate-bound Abs at 2.5 to 5 uM incubated for 45 mins before being stimulated with anti-LFA-1 Abs for 30 mins by immunoblotting. To be noted: dose 2.5-5 µM, time 75.0 min. The format is cell-based. A digest of the protocol: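 A20 cells pretreated 45 min with inhibitor or DMSO were added for 30 min to wells coated with 2.63 μg/cm² anti-LFA-1 Abs. Lysates were cleared, and Pyk2 or FAK immunoprecipitates were blotted with 4G10 anti-Tyr(P).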

Series [10] shares this target. The series can be described thus: Inhibition of anti-Ig-induced tyrosine phosphorylation of Pyk2 in mouse A20 cells plated on collagen/fibronectin ECM at 0.15 to 5 uM incubated for 45 mins before being stimulated with anti-IgG for 20 mins by immunoblotting. The format is cell-based. The settings on record: dose 0.15-5 µM, time 65.0 min.

Structures are written as SMILES. The source made the active and inactive calls. The calls are words filed in the database; no cut-off is given here.

1 compound from ChEMBL document CHEMBL5647686, “B cell receptor-induced phosphorylation of Pyk2 and focal adhesion kinase involves integrins and the Rap GTPases and is required for B cell spreading” (J Biol Chem, 2009) can be followed below.

Chain of Protein-tyrosine kinase 2-beta (Mus musculus) (Q9QVP9 whole entry, looked up): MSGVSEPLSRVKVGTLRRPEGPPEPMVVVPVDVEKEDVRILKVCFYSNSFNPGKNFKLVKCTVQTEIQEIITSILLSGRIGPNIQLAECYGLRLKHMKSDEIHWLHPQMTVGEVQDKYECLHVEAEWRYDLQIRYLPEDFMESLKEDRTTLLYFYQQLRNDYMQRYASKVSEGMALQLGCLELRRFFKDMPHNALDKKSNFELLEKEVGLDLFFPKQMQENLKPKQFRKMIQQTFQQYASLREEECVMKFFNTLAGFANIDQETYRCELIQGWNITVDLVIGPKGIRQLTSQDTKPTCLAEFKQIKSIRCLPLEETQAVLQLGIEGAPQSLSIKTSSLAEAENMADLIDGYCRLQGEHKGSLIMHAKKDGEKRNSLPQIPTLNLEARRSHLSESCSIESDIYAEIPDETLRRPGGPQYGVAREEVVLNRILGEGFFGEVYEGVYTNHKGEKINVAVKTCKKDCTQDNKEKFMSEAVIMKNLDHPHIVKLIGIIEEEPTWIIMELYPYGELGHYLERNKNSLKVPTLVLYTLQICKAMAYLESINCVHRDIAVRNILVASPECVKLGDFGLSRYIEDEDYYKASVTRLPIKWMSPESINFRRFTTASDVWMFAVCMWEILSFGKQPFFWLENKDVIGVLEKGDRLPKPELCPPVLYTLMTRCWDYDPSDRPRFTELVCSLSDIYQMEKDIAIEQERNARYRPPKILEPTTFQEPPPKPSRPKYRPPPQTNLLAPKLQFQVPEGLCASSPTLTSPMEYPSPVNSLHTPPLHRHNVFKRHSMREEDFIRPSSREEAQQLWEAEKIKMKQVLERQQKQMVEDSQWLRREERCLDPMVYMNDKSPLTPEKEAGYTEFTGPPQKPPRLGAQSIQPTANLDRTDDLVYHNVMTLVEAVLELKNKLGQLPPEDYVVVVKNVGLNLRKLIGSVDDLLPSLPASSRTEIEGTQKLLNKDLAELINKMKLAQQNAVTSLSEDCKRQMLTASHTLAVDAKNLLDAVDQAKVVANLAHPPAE
Chain of Tyrosine-protein kinase SYK (Mus musculus) (P48025 whole entry, looked up): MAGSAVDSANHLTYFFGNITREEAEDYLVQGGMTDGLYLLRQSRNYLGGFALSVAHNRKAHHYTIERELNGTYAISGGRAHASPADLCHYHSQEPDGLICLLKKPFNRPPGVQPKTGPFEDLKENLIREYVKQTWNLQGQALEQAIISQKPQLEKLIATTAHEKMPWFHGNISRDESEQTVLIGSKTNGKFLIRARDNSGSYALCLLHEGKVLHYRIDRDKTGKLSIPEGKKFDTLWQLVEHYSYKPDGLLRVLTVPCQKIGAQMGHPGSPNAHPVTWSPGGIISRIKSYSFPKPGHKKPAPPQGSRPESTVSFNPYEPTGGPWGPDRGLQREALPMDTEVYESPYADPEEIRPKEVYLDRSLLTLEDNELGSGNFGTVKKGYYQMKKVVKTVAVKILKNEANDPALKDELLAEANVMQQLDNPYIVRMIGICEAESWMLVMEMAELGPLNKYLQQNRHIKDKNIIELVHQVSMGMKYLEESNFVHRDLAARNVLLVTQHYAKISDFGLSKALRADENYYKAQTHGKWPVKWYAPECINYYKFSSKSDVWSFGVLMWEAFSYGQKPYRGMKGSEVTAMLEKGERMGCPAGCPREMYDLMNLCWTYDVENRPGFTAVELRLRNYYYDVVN

In the case of `CN(c1ccccc1CNc1nc(Nc2ccc3c(c2)CC(=O)N3)ncc1C(F)(F)F)S(C)(=O)=O`, the inhibition result (in the series with A20 [1]; in [4]; in the series on A20 [8]) was “inactive” throughout. In addition, the inhibition entry (in the series on A20 [2]; in series [3]; with A20 [5]; with A20 [7]; in series [9]; in series [10]) was “Active” throughout. Moreover, the Activity entry in series [6] is recorded as “Non-Toxic”.
